# NR2E3 ag-1 = agonists of human NR2E3 nuclear receptor; 0.35% of 360,000 active; AID 602229; inhibition of corepressor binding, % at 3.98 µM; CHO-S Gal4-NCOR/VP16-NR2E3 two-hybrid, luciferase;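 active = inhibition above the mean of all tested compounds plus 3 SD, cut at about 70% in these data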;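 note: 0% = DMSO with NR2E3 transfected cells and 100% = cells lacking NR2E3 construct; higher means lower luciferase signal from less NR2E3 corepressor binding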
# Rev-erbA mod = modulators of human Rev-erb alpha DNA binding; P20393; Rev-erbα–FITC-DNA binding, fluorescence polarization, 90 min; activity, % at 10 µM; 0.79% of 370,000 active;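 active = activity above about 14%, limit read from the data; passing the limit was not always enough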;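 note: 0% = DMSO wells with 35 nM protein and 100% = DMSO wells with 750 nM protein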
# Target sequence (P20393 whole entry, looked up): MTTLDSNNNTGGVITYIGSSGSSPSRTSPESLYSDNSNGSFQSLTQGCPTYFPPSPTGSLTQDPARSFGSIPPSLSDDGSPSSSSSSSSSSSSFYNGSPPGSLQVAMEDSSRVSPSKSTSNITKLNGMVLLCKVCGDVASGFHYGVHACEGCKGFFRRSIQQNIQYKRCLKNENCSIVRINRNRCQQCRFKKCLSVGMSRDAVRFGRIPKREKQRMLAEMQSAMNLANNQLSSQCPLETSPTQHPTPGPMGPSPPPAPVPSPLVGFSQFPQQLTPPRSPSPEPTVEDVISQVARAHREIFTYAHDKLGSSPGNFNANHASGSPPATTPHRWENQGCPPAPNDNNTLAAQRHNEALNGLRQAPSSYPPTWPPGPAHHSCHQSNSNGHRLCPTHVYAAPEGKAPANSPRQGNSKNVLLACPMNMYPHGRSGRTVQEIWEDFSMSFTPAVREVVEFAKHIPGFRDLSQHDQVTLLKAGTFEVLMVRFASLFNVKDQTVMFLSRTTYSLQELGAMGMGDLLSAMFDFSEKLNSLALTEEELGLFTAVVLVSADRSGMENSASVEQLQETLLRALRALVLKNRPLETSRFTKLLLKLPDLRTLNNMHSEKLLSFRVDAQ
# PKA-R1A act = activators of PKA-R1A complex | PKA-R1A dissociation, Cy5-IP20 fluorescence polarization; scaled: DMSO 0%, 113 µM cGMP 100% | AID 504707 | P00514+P68181 | 0.083% of 340,000 active | activation, % at 11.4 µM;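 active = percent activation above the mean of all tested compounds plus 3 SD, cut at about 19% in these data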;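 note: higher means more PKAc released from R1A so a rise in polarization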
# PKA-R2B act = activates the human PKA-R2B holoenzyme complex | P22694+P31323 | PKA-R2B holoenzyme dissociation, Cy5-IP20 fluorescence polarization; R2B truncated from residue 108, S112A mutant; 0% DMSO only, 100% 113 µM cGMP | activation, % at 11.4 µM | 0.079% of 340,000 active | AID 504700;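 active = activation above a cutoff set at the mean over all compounds plus 3 SD, cut at about 18% in these data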;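 note: higher means more holoenzyme dissociation and a rise in polarization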
# NR2E3 ag-2 = activates human photoreceptor nuclear receptor NR2E3; Q9Y5X4; GST-NR2E3/biotin-RetCOR TR-FRET, 1536-well; inhibition of corepressor binding, % at 4.78 µM; 0.12% of 320,000 active;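 active = percent inhibition above the cutoff of mean plus 3 SD of all tested compounds, set per screening campaign, cut at about 20% in these data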;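 note: 0% = DMSO wells and 100% = biotin wells as full block of FRET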
#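 system = GST-tagged NR2E3 plus biotinylated RetCOR corepressor | input = 1.35 nM GST-NR2E3 | also added = 7 nM biotin-RetCOR | schedule = 5 h incubation at 4 °C | measured by = TR-FRET with europium anti-GST and streptavidin-D2, 340 nm excitation | read-out = percent loss of FRET ratio relative to control wells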
# PG9 Ab binder = PG9 antibody binding by small molecule; TR-FRET gp120-PG9 antibody binding; inhibition, % at 6.7 µM; 0.43% of 360,000 active; in the data active = inhibition above about 8.5%
# NR2E3 ag confirm = NR2E3 agonism confirmed in two-hybrid assay; 51% of 2,300 active; CHO-S mammalian two-hybrid NR2E3-NCOR, luciferase luminescence; inhibition, % at 3.98 µM; shares compounds with NR2E3 ag-1;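 active = average inhibition above a cutoff equal to the mean inhibition of all tested compounds plus one SD, cut at about 70% in these data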;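 note: 0% = DMSO in NR2E3 cells and 100% = DMSO in cells lacking NR2E3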
# GAL4-VP16 luc = reduces GAL4-VP16 reporter signal in NR2E3 counterscreen. shares compounds with NR2E3 ag-1. CHO-S GAL4-VP16 luciferase reporter, luminescence. inhibition, % at 3.98 µM. 29% of 2,300 active. AID 624379;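 active = mean inhibition above a cutoff equal to the average over all tested compounds plus one standard deviation, cut at about 70% in these data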;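 note: luciferase from a UAS reporter driven by GAL4-VP16 transactivation; 0% = DMSO with VP16-transfected cells and 100% = DMSO with cells lacking VP16; higher means less reporter light so more repression of VP16 activity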
# An asterisk follows results filed as active; / = no result shown. Rows were chosen to be rich in hits. Some 1.6% of all compounds tested hit in one or more screens of this group.
SMILES,NR2E3 ag-1,Rev-erbA mod,PKA-R1A act,PKA-R2B act,NR2E3 ag-2,PG9 Ab binder,NR2E3 ag confirm,GAL4-VP16 luc
CC(=O)Nc1ccc(C=NNc2ccc([N+](=O)[O-])cc2S(=O)(=O)Nc2ccccc2C(=O)O)cc1,3,0,-7,1,/,2,/,/
Cc1csc2ncnc(N3CCN(S(=O)(=O)c4cccc(C(F)(F)F)c4)CC3)c12,94*,4,-3,-15,1,3,97*,90*
COc1ccccc1CNC(=O)NNC(=O)CCn1nc(C)c([N+](=O)[O-])c1C,/,5,/,/,/,/,/,/
COc1cc(NC(=O)C2CCN(c3nnc(-n4cccc4)s3)CC2)cc(OC)c1,/,4,/,/,/,/,/,/
Cc1ccc(-n2sc3cc(F)ccc3c2=O)c(C)c1,54,-3,-1,-4,/,2,-2,-2
COC1C(O)CCC2(CO2)C1C1(C)OC1CC=C(C)C (configuration not stated),/,-4,/,/,/,1,/,/
CNC(=S)NN=C(C)CCCC(C)=NNC(=S)NC,48,9,11,5,/,1,-2,-8
CCCCC1=CC2=C(c3ccco3)C(=O)C(C)(OC(=O)c3ccc(OC)cc3)C(=O)C2=CN1CCCN(CC)CC (configuration not stated),-55,-9,-11,-16,0,2,/,/
CCN=C1NC(c2ccc(Cl)cc2)C(C(=O)OC)=C(C)N1Cc1cccc(C(F)(F)F)c1 (configuration not stated),/,7,/,/,/,-1,/,/
Cc1ccc(C(=O)N2CCN3C(=O)c4ccccc4C23c2ccc(Cl)cc2)cc1 (configuration not stated),74*,5,2,4,2,2,44,15
Cc1ccc(-c2cc(C(=O)NN=Cc3cccc4ccccc34)[nH]n2)cc1C,/,-10,/,/,/,/,/,/
O=C(Cn1cnc2ccccc21)Nc1ccc(SC(F)F)cc1,68,-1,-7,-2,4,-2,94*,78*
COc1ccc(CCN2C(=O)CSC2=Nc2ccc(C(C)C)cc2)cc1OC,49,1,/,/,2,2,83*,75*
CCOc1ccc(Nc2cc(C)nc(-n3nc(C)cc3C)n2)cc1,84*,3,16,10,-2,-1,28,32
CCCC(=O)OC12CCCN(C1)/C(=C/c1ccc(Cl)cc1)C2 (configuration not stated),/,-3,/,/,/,/,/,/
CCCn1c(N2CCC(Cc3ccccc3)CC2)nc2c1c(=O)[nH]c(=O)n2C,49,-8,-4,-13,3,-1,29,39
O=C(C1CCC1)N1CCc2cc(S(=O)(=O)N3CCN(c4ccccc4F)CC3)ccc21,/,-12,/,/,/,/,/,/
CC(C)C(C(=O)NCc1ccccc1)N1CCN(CCN2CCOCC2)CC1 (configuration not stated),/,3,/,/,/,-2,/,/
Cc1ccccc1NC(=O)CC1S/C(=N/c2nccs2)N(C)C1=O (configuration not stated),-22,-1,-5,-8,1,1,/,/
Cc1nc2ccc(NS(=O)(=O)c3cccc([N+](=O)[O-])c3)cc2s1,63,0,-14,-3,/,1,85*,72*
Cc1cccc(C(=O)N[C@H](C(=O)Nc2ncc(C)s2)C(C)C)c1,85*,0,9,-3,1,-1,98*,23
C[C@H](O)[C@@H]1C(=O)N2CCc3c([nH]c4c(-c5ccccc5)cccc34)[C@@H]2C[C@@H]1N(C)C(=O)c1cc(Cl)cc(Cl)c1,/,-1,/,/,/,-1,/,/
COc1cnc(-c2ccccn2)nc1Sc1ccccc1Cl,91*,-1,-13,-10,-5,-1,90*,25
O=C(Nc1ccc(S(=O)(=O)N2CCN(Cc3ccccc3)CC2)cc1)c1cnccn1,61,1,3,3,3,-2,86*,71*
COC(=O)c1ccc(NC(=S)NCCC2=CCCCC2)cc1,-18,4,-3,-2,3,0,/,/
SMILES,NR2E3 ag-1,Rev-erbA mod,PKA-R1A act,PKA-R2B act,NR2E3 ag-2,PG9 Ab binder,NR2E3 ag confirm,GAL4-VP16 luc
O=C1c2ccccc2C2Cc3nnccc3CN12 (configuration not stated),/,4,/,/,/,0,/,/
O=C(Nc1ccccc1)Nc1cc(OCC(F)(F)F)cc(OCC(F)(F)F)c1,64,8,-18,-10,/,0,31,40
O=C(CSc1ccccc1)N1CCC(N2CCC(C(=O)N3CCCC3)CC2)CC1,88*,1,-6,5,-2,-1,-9,-3
CC(C)CC(N)c1csc(NC(=O)c2cc(C(C)(C)C)nn2Cc2ccccc2)n1 (configuration not stated),52,-1,/,/,/,1,14,7
CC(C)C[C@@H](CN1CCC[C@@H]1CN1C(=S)NC[C@@H]1Cc1ccc(O)cc1)N1C[C@H](Cc2ccc(O)cc2)N(CC2CCCCC2)C1=S,54,5,/,/,/,-1,14,19
Fc1ccc(Nc2nc(NCc3ccccc3)nc3ccsc23)cc1,55,-2,/,/,/,1,59,41
COc1ccc(OC)c(S(=O)(=O)NCC(=O)O)c1,-10,6,0,-3,1,0,/,/
Cc1ccc(NC(=S)NNc2ncc(C(F)(F)F)cc2Cl)cc1,13,5,4,-11,0,0,/,/
Cc1ccccc1S(=O)(=O)N1[C@@H](c2ccc(Cl)cc2)C(C(=O)O)=CC[C@H]1c1ccc(Cl)cc1,65,-3,-8,-5,/,0,27,19
Cc1cc(/C=c2/sc3nc4ccccc4n3c2=O)c(C)n1-c1ccccn1,80*,0,4,-4,0,-4,84*,75*
COC(=O)[C@H](C(C)C)N1CCc2nnn(Cc3ccc(C)cc3)c2-c2cc(F)ccc2S1(=O)=O,/,0,/,/,/,/,/,/
O=C(Nc1ccc(Cl)cn1)c1cccc(S(=O)(=O)N2CCCCC2)c1,-29,2,1,-9,/,-1,/,/
Cc1sc(NC(=O)c2ccccc2)c(C(=O)c2ccccc2)c1C,4,0,-9,0,2,-2,/,/
O=C(NCCC1=CCCCC1)c1ccc(Cl)c(S(=O)(=O)N2CCCCC2)c1,51,-2,-5,-3,-1,-1,21,-3
CN(Cc1ccc(OC(F)F)cc1)C(=O)c1cccc(S(=O)(=O)N2CCN(Cc3ccccc3)CC2)c1,91*,4,-4,-21,/,1,92*,76*
Cc1cnc(NC(=O)Cc2ccc(Br)cc2)s1,60,-1,1,-7,-1,1,91*,5
CC(C)N1Cc2nnn(Cc3ccc(F)cc3)c2-c2cc(F)ccc2S1(=O)=O,/,2,/,/,/,/,/,/
CC(C)CN(C(=O)COC(=O)/C=C/c1cccs1)c1c(N)n(Cc2ccccc2)c(=O)[nH]c1=O,20,1,-1,9,3,-1,/,/
